This note sets out measurements from ChEMBL document CHEMBL3272298, “Use of adenine nucleotide derivatives to assess the potential of exo-active-site-directed reagents as species- or isozyme-specific enzyme inactivators. 2. Isozyme-specific inactivation of a mammalian enzyme and its significance in the possible design of fetal isozyme targeted antineoplastic agents” (J Med Chem, 1978).

Series [1] concerns the target Pyruvate kinase PKM (Rattus norvegicus) (UniProt P11980). Briefly: Activity at Sprague-Dawley rat pyruvate kinase M assessed as initial enzyme reaction velocity at 0.21 mM by spectrophotometric analysis relative to ADP. The essentials: (§1)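 Isozymes K, L and M from male Sprague-Dawley rat kidney, liver and muscle, partially purified by electrofocusing and dialyzed. Assay in 0.05 M triethanolamine-HCl pH 7.0 with 5 mM MgCl2, 67 mM KCl, 0.56 mM phosphoenolpyruvate, 0.4 mM NADH, 10 μM fructose 1,6-diphosphate, 0.21 mM nucleotide and lactate dehydrogenase. After 5 min preincubation, the nucleotide starts the reaction. Initial rate at 340 nm, 22 °C, expressed relative to ADP (100).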

Series [2] is filed under the species Rattus norvegicus. Briefly: Inactivation of Sprague-Dawley rat pyruvate kinase K using PEP as substrate at 5 mM at pH 7 after 8 hrs by spectrophotometric analysis. The essentials:
(§2)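 Electrofocused isozymes, at tenfold (M) or twofold (L, K) assay level, exposed at pH 7.0 and 22 °C to Mg salts of the analogues. Medium: triethanolamine buffer with MgCl2, KCl, NADH, fructose diphosphate and lactate dehydrogenase, no ADP or PEP. Exposure was 8 h at 5 mM, or up to 10 mM for the liver isozyme; M controls were followed to 24 h. Timed aliquots were assayed by the coupled LDH method at 340 nm with 0.373 mM ADP, against controls lacking analogue.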

For series [3], the target named is Pyruvate kinase PKLR (Rattus norvegicus) (UniProt P12928). Briefly: Activity at Sprague-Dawley rat pyruvate kinase L assessed as initial enzyme reaction velocity at 0.21 mM by spectrophotometric analysis relative to ADP. The essentials: as §1
For series [4] the target is unchanged. Briefly: Inactivation of Sprague-Dawley rat pyruvate kinase L using PEP as substrate at 5 mM at pH 7 after 8 hrs by spectrophotometric analysis. The procedure, abridged:
as §2

Series [5] has as its target Pyruvate kinase PKM (Rattus norvegicus) (UniProt P11980). Briefly: Inactivation of Sprague-Dawley rat pyruvate kinase M using PEP as substrate at 5 mM at pH 7 after 8 hrs by spectrophotometric analysis. The procedure, abridged:
as §2

A short description of series [6]: Retardation factor of the compound using 1-butanol-acetic acid-water as solvent system by paper chromatography. It counts as physicochemical. Conditions: buffer.
Series [7] concerns the target Pyruvate kinase PKLR (Rattus norvegicus) (UniProt P12928). Briefly: Inactivation of Sprague-Dawley rat pyruvate kinase L using PEP as substrate at 7 mM pretreated with pyruvate kinase K by spectrophotometric analysis.
For series [8], the species on record is Rattus norvegicus. Briefly: Inactivation of Sprague-Dawley rat pyruvate kinase K using PEP as substrate at 7 mM pretreated with pyruvate kinase L by spectrophotometric analysis.
Series [9] deals with Pyruvate kinase PKLR (Rattus norvegicus) (UniProt P12928). Briefly: Inactivation of Sprague-Dawley rat pyruvate kinase L using PEP as substrate at 5 mM at pH 7 after 8 hrs by spectrophotometric analysis in presence of 5 mM ADP. The essentials: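 Liver isozyme exposed to 5 mM Mg-analogue together with 5 mM ADP for 8 h at 22 °C, pH 7.0, in triethanolamine/MgCl2/KCl medium. Remaining activity was measured in timed aliquots by the LDH-coupled 340 nm assay with 0.373 mM ADP.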

Series [10] shares this target. Briefly: Inactivation of Sprague-Dawley rat pyruvate kinase L using PEP as substrate at 7 mM pretreated with pyruvate kinase M measured for 4 hrs by spectrophotometric analysis. The procedure, abridged:
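Muscle isozyme first exposed to the analogue (7 mM) under the usual inactivation conditions at 22 °C, then liver isozyme added. Liver isozyme inactivation was followed over 4 h by the LDH-coupled 340 nm assay.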

Series [11] can be described thus: Drug metabolism assessed as Sprague-Dawley rat pyruvate kinase K-mediated drug conversion. The class given is ADME. The procedure, abridged:
(§3)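 Each isozyme preparation (K, L, M) incubated with the analogue under inactivation conditions: pH 7.0, 22 °C, triethanolamine buffer with MgCl2 and KCl. Conversion of the analogue to other compounds checked by paper electrophoresis at pH 3.5.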

Series [12] is filed under the species Rattus norvegicus. Briefly: Activity at Sprague-Dawley rat pyruvate kinase K assessed as initial enzyme reaction velocity at 0.21 mM by spectrophotometric analysis relative to ADP. The essentials: as §1
Series [13] concerns the target T1, Pyruvate kinase PKLR (Rattus norvegicus, UniProt P12928). Briefly: Drug metabolism assessed as Sprague-Dawley rat pyruvate kinase L-mediated drug conversion. The class given is ADME. The procedure, abridged:
as §3

Series [14] deals with Pyruvate kinase PKLR (Rattus norvegicus) (UniProt P12928). Briefly: Half life for inactivation of Sprague-Dawley rat pyruvate kinase L using PEP as substrate by spectrophotometric analysis. The essentials:
(§4)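 Liver isozyme incubated at 22 °C with Mg salt of the analogue at 3.0–10.0 mM in triethanolamine buffer with MgCl2, KCl, NADH, fructose diphosphate and lactate dehydrogenase, without ADP or PEP. Aliquots taken over time and assayed at 340 nm with 0.373 mM ADP. Pseudo-first-order inactivation half-times were derived, with t1/2 extrapolated to infinite inhibitor level, and apparent K from the rate-saturation analysis.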

The next series addresses Pyruvate kinase PKM (Rattus norvegicus, UniProt P11980). Briefly: Drug metabolism assessed as Sprague-Dawley rat pyruvate kinase M-mediated drug conversion. The class given is ADME. The procedure, abridged: as §3
For series [15], the target named is T1, Pyruvate kinase PKLR. Briefly: Binding affinity to Sprague-Dawley rat pyruvate kinase L assessed as apprent enzyme-inhibitor dissociation constant using PEP as substrate by spectrophotometric analysis. Conditions: read-out: Kd(app). The essentials: as §4
Series [16] addresses Pyruvate kinase PKM (Rattus norvegicus) (UniProt P11980). Briefly: Inactivation of Sprague-Dawley rat pyruvate kinase M using PEP as substrate at 7 mM pretreated at 22 degC for 2 hrs with pyruvate kinase L measured for 3.5 hrs by spectrophotometric analysis. The procedure, abridged:
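Liver isozyme treated with the analogue (7 mM) for 2 h at 22 °C under the usual inactivation conditions, then an approximately equal activity of muscle isozyme added. Muscle activity followed for a further 3.5 h by the LDH-coupled 340 nm assay.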

The target of series [17] is Pyruvate kinase PKLR (Rattus norvegicus) (UniProt P12928). Briefly: Inactivation of Sprague-Dawley rat pyruvate kinase L using PEP as substrate at 10 mM at pH 7 after 8 hrs by spectrophotometric analysis. The procedure, abridged:
as §2

As a reminder, the inhibition is the drop in the measured response relative to a control, in per cent.

Activity calls are given as the source filed them. No cut-off for these calls is given here.

Pyruvate kinase PKM (Rattus norvegicus), sequence (P11980 whole entry): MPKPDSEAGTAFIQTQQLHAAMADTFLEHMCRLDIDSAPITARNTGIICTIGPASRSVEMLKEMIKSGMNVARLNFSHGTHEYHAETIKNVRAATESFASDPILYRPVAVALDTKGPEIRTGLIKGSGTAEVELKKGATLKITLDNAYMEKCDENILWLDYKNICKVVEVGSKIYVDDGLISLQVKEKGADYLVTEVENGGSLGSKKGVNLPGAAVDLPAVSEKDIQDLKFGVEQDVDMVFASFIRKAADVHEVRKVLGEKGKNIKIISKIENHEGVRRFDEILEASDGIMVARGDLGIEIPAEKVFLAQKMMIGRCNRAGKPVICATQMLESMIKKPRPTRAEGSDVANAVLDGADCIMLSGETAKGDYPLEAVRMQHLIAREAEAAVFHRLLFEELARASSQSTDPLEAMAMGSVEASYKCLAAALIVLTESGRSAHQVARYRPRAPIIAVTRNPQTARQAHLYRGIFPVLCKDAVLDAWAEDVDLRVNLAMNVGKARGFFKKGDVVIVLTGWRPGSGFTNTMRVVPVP
Pyruvate kinase PKLR (Rattus norvegicus), sequence (P12928 whole entry): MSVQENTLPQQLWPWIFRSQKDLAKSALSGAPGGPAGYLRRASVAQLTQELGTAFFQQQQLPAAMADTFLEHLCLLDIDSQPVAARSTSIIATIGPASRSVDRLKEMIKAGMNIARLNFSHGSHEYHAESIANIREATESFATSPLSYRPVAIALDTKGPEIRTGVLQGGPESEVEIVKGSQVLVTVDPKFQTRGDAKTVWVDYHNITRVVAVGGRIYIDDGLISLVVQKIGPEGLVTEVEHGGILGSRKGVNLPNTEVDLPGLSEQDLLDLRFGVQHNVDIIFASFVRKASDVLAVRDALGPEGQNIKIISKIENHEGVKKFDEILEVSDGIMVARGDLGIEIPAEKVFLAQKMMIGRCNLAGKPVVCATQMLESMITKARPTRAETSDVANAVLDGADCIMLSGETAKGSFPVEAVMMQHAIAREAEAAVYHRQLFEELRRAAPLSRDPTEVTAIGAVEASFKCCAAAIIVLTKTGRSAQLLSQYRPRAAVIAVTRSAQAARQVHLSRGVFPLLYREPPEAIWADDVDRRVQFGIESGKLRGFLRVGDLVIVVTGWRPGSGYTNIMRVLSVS
T1 sequence (P12928 whole entry): as above
Pyruvate kinase PKM, sequence (P11980 whole entry): as the sequence (P11980 whole entry) above

As to `O=C(CI)NCCCCCCNc1ncnc2c1ncn2[C@@H]1O[C@H](COP(=O)(O)OP(=O)(O)O)[C@@H](O)[C@H]1O`, the values for the Activity in series [1] and in series [3] were 19% and 9%, respectively. Besides, the inhibition entry (in the series listed under Rattus norvegicus [2]; in series [4]; in series [5]) was “inactive” each time. Besides, in series [6], the Rf amounted to 0.65.

As for `O=C(CI)NCCNc1ncnc2c1ncn2[C@@H]1O[C@H](COP(=O)(O)OP(=O)(O)O)[C@@H](O)[C@H]1O`, the inhibition result (in the series filed under Rattus norvegicus [2]; in series [4]; in [5]) was “inactive” throughout. This molecule also registered a Rf in series [6] of 0.53.

Take `O=C(CI)NCCCCCNc1ncnc2c1ncn2[C@@H]1O[C@H](COP(=O)(O)OP(=O)(O)O)[C@@H](O)[C@H]1O`: the results for the Activity in [1] and in series [3] were 7% and 8%, respectively. Besides, the inhibition entry (in the series listed under Rattus norvegicus [2]; in [4]; in series [5]) was “inactive” in each case. The same molecule yielded a Rf in series [6] of 0.6.

Turning to `O=C(CI)NCCCNc1ncnc2c1ncn2[C@@H]1O[C@H](COP(=O)(O)OP(=O)(O)O)[C@@H](O)[C@H]1O`, the inhibition entry (in the series filed under Rattus norvegicus [2]; in [4]; in [5]) was “inactive” each time. Besides, the Rf in series [6] amounted to 0.55.

`CC(=O)NCCCCCCCCNc1ncnc2c1ncn2[C@@H]1O[C@H](COP(=O)(O)OP(=O)(O)O)[C@@H](O)[C@H]1O`: the Activity in series [3] came to 9%. In [4], the inhibition entry was “inactive”.

In the case of `O=C(CI)NCCCCNc1ncnc2c1ncn2[C@@H]1O[C@H](COP(=O)(O)OP(=O)(O)O)[C@@H](O)[C@H]1O`, the inhibition result (in the series filed under Rattus norvegicus [2]; in [4]; in series [5]) was “inactive” in each case. The Rf in series [6] came to 0.58.

On to `O=C(CI)NCCCCCCCCNc1ncnc2c1ncn2[C@@H]1O[C@H](COP(=O)(O)OP(=O)(O)O)[C@@H](O)[C@H]1O`, for which the inhibition entry in series [7] and in [10] was “Active” each time. The Activity in series [1] came out at 54%; in series [3] it was 13%; in the series filed under Rattus norvegicus [12], 21%. Besides, the inhibition result (in the series listed under Rattus norvegicus [8]; in series [9]; in the series filed under Rattus norvegicus [2]; in [16]) was “inactive” throughout. The same molecule registered an inhibition in series [4] of 80%. In addition, the Drug metabolism entry (in series [11]; at Pyruvate kinase PKLR [13]; on Pyruvate kinase PKM) was “metabolite_notdetected” each time. Besides, the Rf in series [6] was 0.71. Also, in series [14], the T1/2 was found to be 23 min. Moreover, on Pyruvate kinase PKLR [15], the Kd came out at 36 mM.

As for `O=C(CI)NCCCCCCCNc1ncnc2c1ncn2[C@@H]1O[C@H](COP(=O)(O)OP(=O)(O)O)[C@@H](O)[C@H]1O`, the Activity in series [1] stood at 25%; in series [3], 12%. The inhibition result (in the series filed under Rattus norvegicus [2]; in series [4]; in series [5]) was “inactive” throughout. The molecule further had a Rf in series [6] of 0.68.

As for `O=C(CI)NCCCCCCCCNc1ncnc2c1ncn2[C@@H]1O[C@H](COP(=O)(O)OP(=O)(O)OP(=O)(O)O)[C@@H](O)[C@H]1O`, the inhibition result in series [4] is “inactive”.

`O=C(CI)NCCCCCCCCNc1ncnc2c1ncn2[C@@H]1O[C@H](COP(=O)(O)O)[C@@H](O)[C@H]1O`: the inhibition entry in series [17] is “inactive”.
